These results are taken from ChEMBL document CHEMBL4376859, “Prodrugs for nitroreductase-based cancer therapy-3: Antitumor activity of the novel dinitroaniline prodrugs/Ssap-NtrB enzyme suicide gene system: Synthesis, in vitro and in silico evaluation in prostate cancer” (Eur J Med Chem, 2020).

Active and inactive are the calls of the source. The calls are words filed in the database; no cut-off is given here.

The target of data set [1] is T1, Putative nitroreductase (Staphylococcus saprophyticus subsp. saprophyticus (strain ATCC 15305 / DSM20229 / NCIMB 8711 / NCTC 7292 / S-41), UniProt Q4A0P1).
T1 sequence (Q4A0P1 whole entry): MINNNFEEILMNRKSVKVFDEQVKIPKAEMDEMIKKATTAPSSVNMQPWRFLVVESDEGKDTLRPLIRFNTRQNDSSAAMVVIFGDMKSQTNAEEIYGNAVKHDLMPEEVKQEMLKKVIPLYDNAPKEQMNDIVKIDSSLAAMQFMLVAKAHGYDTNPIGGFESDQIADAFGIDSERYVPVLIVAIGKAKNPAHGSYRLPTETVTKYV
As to the kind of experiment: Substrate activity at Staphylococcus saprophyticus nitroreductase NtrB assessed as Kcat/Km using NADH as cofactor in Tris-Cl buffer at pH 7.5 by HPLC analysis relative to CB1954/NfsB. In kind it is ADME.

Data set [2] has as its target T1, Putative nitroreductase. As to the kind of experiment: Substrate activity at Staphylococcus saprophyticus nitroreductase expressed in Escherichia coli BL21 (DE3) assessed as retention time by HPLC analysis. In kind it is ADME.
Data set [3] can be described thus: Cytotoxicity against human HUVEC cells assessed as cell viability at 9 to 150 uM after 24 hrs by MTT assay relative to control. In kind it is cell-based. Particulars: read-out: Activity. In outline:
(§1)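 Hep3B hepatoma, PC-3 prostate cancer and HUVEC (healthy control) cells were exposed to nitro compounds at 150, 75, 38, 19 and 9 µM for 24 h and 48 h. Viability was read by MTT assay, and IC50 values were derived from the growth inhibition curves.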
For orientation: Tetrazolium assays rely on reduction of a dye to a coloured formazan, in cell work by metabolically active cells.

Data set [4] relates to Hep 3B2. As to the kind of experiment: Cytotoxicity against human Hep3B cells assessed as cell viability at 9 to 150 uM after 48 hrs by MTT assay relative to control. It is filed as functional. The essentials:
as §1

A short description of data set [5]: Cytotoxicity against human HUVEC cells assessed as cell viability at 9 to 150 uM after 48 hrs by MTT assay relative to control. In kind it is cell-based. Particulars: read-out: Activity. The essentials:
as §1

Data set [6] has as its system Hep 3B2. As to the kind of experiment: Cytotoxicity against human Hep3B cells assessed as cell viability after 24 hrs by MTT assay. In kind it is functional, cell-based. The essentials: as §1
Data set [7] concerns PC-3. In words: Cytotoxicity against human PC3 cells assessed as cell viability at 9 to 150 uM after 48 hrs by MTT assay relative to control. It is filed as functional. In outline: as §1
Data set [8] has as its system PC-3. As to the kind of experiment: Cytotoxicity against human PC3 cells assessed as cell viability at 9 to 150 uM after 24 hrs by MTT assay relative to control. In kind it is functional. The essentials:
as §1

Data set [9] concerns PC-3. In words: Cytotoxicity against human PC3 cells […] Staphylococcus saprophyticus nitroreductase NtrB assessed as reduction in cell viability in presence of NADH as cofactor after 48 hrs by SRB assay. Particulars: PC-3, 48 h. In kind it is functional, cell-based. The essentials: (§2)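 Compounds were reduced outside the cells by purified His-tag (Ni column) Ssap-NtrB. The reaction mix held 600 µM NADH and compound (150, 39, 9 µM, or 180, 18, 1.8 nM) and was applied to PC-3 cells. Controls were compound alone in 25 mM Tris/HCl pH 7.5, and enzyme alone at 31 µg/mL. After 48 h, SRB absorbance was read at 492 nm and converted to % viability.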
A general note: Sulforhodamine B stains cellular protein and so reports cell mass.

In data set [10] the target is T1, Putative nitroreductase. In words: Substrate activity at Staphylococcus saprophyticus nitroreductase NtrB assessed as Kcat/Km using NADPH as cofactor in Tris-Cl buffer at pH 7.5 by HPLC analysis relative to CB1954/NfsB. It is filed as ADME.
Data set [11] relates to Hep 3B2. As to the kind of experiment: Cytotoxicity against human Hep3B cells assessed as cell viability at 9 to 150 uM after 24 hrs by MTT assay relative to control. In kind it is functional. In outline: as §1
The test system of data set [12] is PC-3. In words: Cytotoxicity against human PC3 cells assessed as reduction in cell viability after 48 hrs by SRB assay. In kind it is functional, cell-based. The essentials:
as §2

Data set [13] has as its system Hep 3B2. As to the kind of experiment: Cytotoxicity against human Hep3B cells assessed as cell viability after 48 hrs by MTT assay. In kind it is functional, cell-based. The essentials: as §1
Data set [14] relates to HUVEC. In words: Cytotoxicity against human HUVEC cells assessed as cell viability after 24 hrs by MTT assay. It is filed as cell-based. In outline:
as §1

The test system of data set [15] is PC-3. In words: Cytotoxicity against human PC3 cells assessed as cell viability after 48 hrs by MTT assay. It is filed as functional, cell-based. In outline:
as §1

The target in data set [16] is T1, Putative nitroreductase. As to the kind of experiment: Substrate activity at Staphylococcus saprophyticus nitroreductase NtrB assessed as enzyme specific activity using NADH as cofactor in Tris-Cl buffer at pH 7.5 by HPLC analysis. In kind it is ADME.
The subject of data set [17] is HUVEC. As to the kind of experiment: Cytotoxicity against human HUVEC cells assessed as cell viability after 48 hrs by MTT assay. In kind it is cell-based. The essentials:
as §1

The subject of data set [18] is PC-3. As to the kind of experiment: Cytotoxicity against human PC3 cells assessed as cell viability after 24 hrs by MTT assay. It is filed as functional, cell-based. To be noted: pc-3. In outline: as §1

On to `CCC(=O)Nc1cc(N2CCOCC2)c([N+](=O)[O-])cc1[N+](=O)[O-]`, for which the “fold change (FC)” value in [1] was 4.73. The Retention_time in data set [2] was determined as 20.95 min. Further, the viability at 24 h, up to 150 µM in [3] lay in the range of 51 to 80%. Besides, in data set [4], the Activity is listed as 51 - 80%. The viability at 48 h, up to 150 µM in data set [5] lay within 51 to 80%. In addition, the IC50 in data set [6] was determined as 90.7 µM.

Take `CC(C)Nc1ccc([N+](=O)[O-])cc1[N+](=O)[O-]`: the Activity is given as more than 80% in data set [7], more than 80% in data set [8], 51 - 80% in data set [4] and more than 80% in [11]. The Retention_time in data set [2] is 17.94 min. In addition, in data set [3], the viability at 24 h, up to 150 µM was more than 80%. Also, the IC50 in data set [9] worked out at 9.77 µM. Further, the viability at 48 h, up to 150 µM in data set [5] is more than 80%. Besides, the “fold change (FC)” value in data set [10] was found to be 0.74. For the same compound, in data set [12], the outcome was inactive.

As to `O=[N+]([O-])c1cc([N+](=O)[O-])c(Nc2ccc(O)cc2)cc1Nc1ccc(O)cc1`, the IC50 was 14.5 µM in data set [13]; 66.7 µM in data set [14] (Homo sapiens, HUVEC); “Not Active” in data set [15]; 150 µM in [17] (Homo sapiens, HUVEC). The Activity is listed as more than 80% in data set [8], 1.61 U/mg in data set [16] and 51 - 80% in [11]. The Retention_time in [2] is given as 21.2 min.

On to `O=[N+]([O-])c1ccc(Nc2ccccc2)c([N+](=O)[O-])c1`, for which the IC50 in data set [13] was 150 µM; in [18], “Not Active”; in [15], “Not Active”; in data set [6] it was 84.9 µM. In addition, the Activity entry in data set [14] (human, huvec) is reported as “Non-Toxic”; in data set [7] it was more than 80%; in data set [8], more than 80%; in data set [17] (human, huvec), “Non-Toxic”. For the same compound, the Retention_time in [2] amounted to 18.41 min. Besides, the viability at 24 h, up to 150 µM in data set [3] is more than 80%. Also, the viability at 48 h, up to 150 µM in [5] was more than 80%. The result in data set [12] was inactive.

The term IC50 denotes the point on the concentration scale where inhibition reaches its midpoint.
